Experimental data of several laboratories.
Protocols differ between the studies behind these lines.
BMP2K: BMP-2-inducible protein kinase (BMP2K, Homo sapiens, UniProt Q9NSY1)
BRWD3: BRWD3 (Homo sapiens, UniProt Q6RI45)
Trypanothione synthetase: Trypanothione synthetase (Trypanosoma cruzi, UniProt Q9GT49)
MTNR1A: Melatonin receptor type 1A (MTNR1A, Homo sapiens, UniProt P48039)
Grm1: Metabotropic glutamate receptor 1 (Grm1, Rattus norvegicus, UniProt P23385)
CDC42BPG: Serine/threonine-protein kinase MRCK gamma (CDC42BPG, Homo sapiens, UniProt Q6DT37)
murC: UDP-N-acetylmuramate--L-alanine ligase (murC, Escherichia coli K-12, UniProt P17952)

Nc1ncnc2occ(-c3ccc(NC(=O)Nc4cc(C(F)(F)F)ccc4F)cc3)c12  remaining signal (Receptor-type tyrosine-protein kinase FLT3 (FLT3, Homo sapiens, UniProt P36888, R834Q); cell-free assay, inhibitor; 20 µM): 0%
COc1cc(NC(C)=O)c(Cl)cc1C(=O)Nc1nccs1  inhibition (Prostaglandin G/H synthase 1 (PTGS1, Homo sapiens, UniProt P23219); enzyme activity, inhibitor; 10 µM): 72%
Cc1nn(CC(F)(F)F)cc1Nc1ncc(Br)c(NCCCNC(=O)C2CCC2)n1  remaining activity (BMP2K; enzyme activity, inhibitor, radiometric; 1 µM): 19%
Cc1cnc(Nc2ccc(OCCN3CCCC3)cc2)nc1Nc1cccc(S(=O)(=O)NC(C)(C)C)c1  ΔTm (BRWD3; thermal stability, DSF; 10 µM): 0.58 °C
Cc1cc(NC(=O)c2cccc3cc(-c4cccc5[nH]nc(N)c45)ccc23)ccc1F  activity vs control (MAPK/MAK/MRK overlapping kinase (MOK, Homo sapiens, UniProt Q9UQ07); enzyme activity, inhibitor; 0.1 µM): 95%
Oc1cccc(Nc2nc(-c3ccc(F)cc3F)cs2)c1  inhibition (5-hydroxytryptamine receptor 2C (HTR2C, Homo sapiens, UniProt P28335); ligand displacement, radioligand; 10 µM): 17.4%
C[S+]([O-])c1ccc(-c2nc(-c3ccncc3)c(-c3ccc(F)cc3)[nH]2)cc1 (stereo not drawn)  ΔTm (BRWD3; thermal stability, DSF; 10 µM): 0.55 °C
O=C(CN1C(=O)Cc2c([nH]c3ccc(Br)cc23)-c2ccc(Cl)cc21)NC1=NCCS1  inhibition (Trypanothione synthetase; enzyme activity, inhibitor, absorbance; 30 µM): 16%
NS(=O)(=O)c1ccc(CNc2nc(Nc3cccc(NC(=O)N4CCCC4)c3)ncc2C2CC2)cc1  remaining activity (BMP2K; enzyme activity, inhibitor, radiometric; 1 µM): 64%
COc1cc(I)c2[nH]cc(CCNC(C)=O)c2c1  Emax (MTNR1A; GTPγS binding, agonist, radiometric; cell membranes): 39%
O=C(Nc1ccc(N2C(=O)c3ccccc3C2=O)c(Cl)c1)c1ncccc1O  Emax (Grm1; calcium signal, positive allosteric modulator; T-REx-293): 105%
CCCOc1ccc(OC)c(F)c1C(=O)c1ccc(C(=O)N[C@@H]2CNC[C@H]2NC(=O)c2ccc3[nH]ncc3c2)cc1  remaining activity (Rho-associated protein kinase 2 (ROCK2, Homo sapiens, UniProt O75116); enzyme activity, inhibitor; 0.1 µM): 25%
COc1cc2c(CCNC(C)=O)c[nH]c2cc1I  Emax (MTNR1A; cAMP, agonist, TR-FRET; CHO-K1; 20 min): 98%
O=C(NCCCNc1nc(Nc2cccc(NC(=O)N3CCCC3)c2)ncc1Br)C1CCC1  remaining activity (BMP2K; enzyme activity, inhibitor, radiometric; 1 µM): -1%
CC(CCC(=O)NCC(=O)O)C1CCC2C3CCC4CC(O)CCC4(C)C3CC(O)C12C (stereo not drawn)  ΔTm (Serine hydroxymethyltransferase, cytosolic (SHMT1, Homo sapiens, UniProt P34896); thermal stability; 50 µM): 9.2 °C
c1cc(CN2CCOCC2)cc(Nc2ncc(C3CC3)c(NCCc3c[nH]cn3)n2)c1  remaining activity (BMP2K; enzyme activity, inhibitor, radiometric; 1 µM): 18%
FC(F)(F)Oc1cccc(-c2cnc3ccc(-c4ccncc4)nn23)c1  remaining binding (CDC42BPG; cell-free assay, competition with immobilised ligand; 5 µM): 18%
CCc1ccc2scc(CCNC(C)=O)c2c1  Emax (MTNR1A; cAMP, agonist, TR-FRET; CHO-K1; 20 min): 75%
N#Cc1ccc(COc2ccccc2C=NNS(=O)(=O)c2ccccc2[N+](=O)[O-])cc1  remaining activity (murC; enzyme activity, inhibitor, absorbance; 100 µM): 95%
Cc1ccc(C(=O)Nc2ccc(CN3CCN(C)CC3)c(C(F)(F)F)c2)cc1C#Cc1cnc2cccnn12  remaining signal (CDC42BPG; cell-free assay; 23.5 nM): 100%
COc1ccc2ncn(CCNC(C)=O)c2c1  Emax (MTNR1A; GTPγS binding, agonist, radiometric; cell membranes): 53%
O=C(Cc1ccc2c(c1)OCO2)Oc1ccccc1C=NNS(=O)(=O)c1ccc2ccccc2c1  remaining activity (murC; enzyme activity, inhibitor, absorbance; 100 µM): 57%
O=C(Nc1ccc(N2C(=O)c3ccccc3C2=O)c(Cl)c1)c1ncccc1Cl  Emax (Grm1; calcium signal, positive allosteric modulator; T-REx-293): 77%
O=C(Nc1cccc(Nc2ncc(Br)c(NCCc3cnc[nH]3)n2)c1)N1CCCC1  remaining activity (BMP2K; enzyme activity, inhibitor, radiometric; 1 µM): 2%
N#Cc1ccc(COc2ccccc2C=NNS(=O)(=O)Cc2ccccc2)cc1  remaining activity (murC; enzyme activity, inhibitor, absorbance; 100 µM): 100%
O=C(CN1C(=O)Cc2c([nH]c3ccc(Br)cc23)-c2ccc(Cl)cc21)N1CCCCC1  inhibition (Trypanothione synthetase; enzyme activity, inhibitor, absorbance; 30 µM): 7.1%
O=C(Nc1ccc(C=NNS(=O)(=O)c2ccc3ccccc3c2)cc1)c1ccccc1  remaining activity (murC; enzyme activity, inhibitor, absorbance; 100 µM): 97%
Cc1nn(CC(F)(F)F)cc1Nc1ncc(C2CC2)c(NCCc2c[nH]cn2)n1  remaining activity (BMP2K; enzyme activity, inhibitor, radiometric; 1 µM): 96%
CCN(Cc1ccccc1C(F)(F)F)C(=O)C1CCN(S(=O)(=O)c2ccc3[nH]ncc3c2)CC1  inhibition (B1 bradykinin receptor (BDKRB1, Homo sapiens, UniProt P46663); ligand displacement, radioligand; 10 µM): 8%
COc1ccc2[nH]cc(CCNC(C)=O)c2c1I  Emax (MTNR1A; cAMP, agonist, TR-FRET; CHO-K1; 20 min): 90%
NNC(=O)CN1C(=O)Cc2c([nH]c3ccc(Br)cc23)-c2ccc(Cl)cc21  inhibition (Trypanothione synthetase; enzyme activity, inhibitor, absorbance; 30 µM): 10.1%
COc1cc2c(CCNC(C)=O)c(I)[nH]c2cc1[N+](=O)[O-]  Emax (MTNR1A; cAMP, agonist, TR-FRET; CHO-K1; 20 min): 92%
CN1CCN(CCNC(=O)CN2C(=O)Cc3c([nH]c4ccc(Br)cc34)-c3ccc(Cl)cc32)CC1  inhibition (Trypanothione synthetase; enzyme activity, inhibitor, absorbance; 30 µM): 16.8%
O=C(O)C(=O)Cc1ccccc1  Km (Macrophage migration inhibitory factor (MIF, Homo sapiens, UniProt P14174); enzyme activity, substrate): 760 µM
O=[N+]([O-])c1cccc(COc2ccccc2C=NNS(=O)(=O)c2ccc3ccccc3c2)c1  remaining activity (murC; enzyme activity, inhibitor, absorbance; 50 µM): 65%
COc1ccc2cccc(CCNC(C)=O)c2c1  Emax (MTNR1A; β-arrestin recruitment, agonist; CHO-K1; 90 min): 96%
